Results taken from ChEMBL document CHEMBL1124366, “Synthesis and biological properties of N63-carboxamides of teicoplanin antibiotics. Structure-activity relationships” (J Med Chem, 1989).
Values after ≈ are worked out from the molar mass of the structure shown.

How the values were obtained:
Type in all cases: functional
Streptococcus pyogenes [1] = experiment: In vivo effective dose given perorally to mice infected with Streptococcus pyogenes C 203; conditions: po
Outline: (§1)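 Mice (five per treatment group, five groups) infected intraperitoneally with about 10⁵ cells of Strep. pyogenes C 203, about 100× the LD50. ED50 (mg/kg) was calculated from the percentage of mice surviving at each dose on day 7.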

Streptococcus pyogenes [2] = experiment: Subcutaneously administration into mice infected with Streptococcus pyogenes C 203; conditions: sc; outline: as §1
[3] = test system: Staphylococcus epidermidis; experiment: In vitro minimum inhibitory concentration against Staphylococcus epidermis ATCC 12228
[4] = test system: Staphylococcus haemolyticus; experiment: In vitro minimum inhibitory concentration against Staphylococcus hemolyticus 602 cell line; conditions: strain 602
Staphylococcus aureus = experiment: In vitro minimum inhibitory concentration against Staphylococcus aureus Tour
Streptococcus pneumoniae = experiment: In vitro minimum inhibitory concentration against Streptococcus pneumoniae UC41
Streptococcus pyogenes [5] = experiment: In vitro minimum inhibitory concentration against Streptococcus pyogenes C 203
Enterococcus faecalis = experiment: In vitro minimum inhibitory concentration against Streptococcus faecalis ATCC 7080

SMILES	ED50 (Streptococcus pyogenes [1])	ED50 (Streptococcus pyogenes [2])	MIC [3]	MIC [4]	MIC (Staphylococcus aureus)	MIC (Streptococcus pneumoniae)	MIC (Streptococcus pyogenes [5])	MIC (Enterococcus faecalis)
CCCCC/C=C/CCC(=O)N[C@@H]1[C@H](Oc2c3cc4cc2Oc2ccc(cc2Cl)[C@@H](O[C@@H]2O[C@@H](CO)[C@@H](O)[C@H](O)[C@@H]2NC(C)=O)[C@@H]2NC(=O)[C@H](NC(=O)[C@@H]4NC(=O)[C@H]4NC(=O)[C@@H](Cc5ccc(c(Cl)c5)O3)NC(=O)[C@H](N)c3ccc(O)c(c3)Oc3cc(O)cc4c3)c3ccc(O)c(c3)-c3c(O[C@H]4O[C@H](CO)[C@@H](O)[C@@H](O)[C@@H]4O)cc(O)cc3[C@@H](C(=O)NC3CCNCC3)NC2=O)O[C@@H](CO)[C@@H](O)[C@@H]1O	89.6 mg/kg	0.08 mg/kg	0.12 µg/mL (≈ 0.0612 µM)	1 µg/mL (≈ 0.51 µM)	0.12 µg/mL (≈ 0.0612 µM)	0.06 µg/mL (≈ 0.0306 µM)	0.06 µg/mL (≈ 0.0306 µM)	0.12 µg/mL (≈ 0.0612 µM)
CC(=O)N[C@@H]1[C@H](O[C@@H]2c3ccc(c(Cl)c3)Oc3cc4cc(c3O[C@@H]3O[C@@H](CO)[C@@H](O)[C@H](O)[C@@H]3NC(=O)CCCCCCC(C)C)Oc3ccc(cc3Cl)C[C@H]3NC(=O)[C@H](N)c5ccc(O)c(c5)Oc5cc(O)cc(c5)[C@H](NC3=O)C(=O)N[C@H]4C(=O)N[C@H]3C(=O)N[C@@H]2C(=O)N[C@H](C(=O)NCCCCCCCN(C)C)c2cc(O)cc(O[C@H]4O[C@H](CO)[C@@H](O)[C@@H](O)[C@@H]4O)c2-c2cc3ccc2O)O[C@@H](CO)[C@@H](O)[C@@H]1O	> 300 mg/kg	0.18 mg/kg	0.12 µg/mL (≈ 0.0594 µM)	0.5 µg/mL (≈ 0.248 µM)	0.12 µg/mL (≈ 0.0594 µM)	0.12 µg/mL (≈ 0.0594 µM)	0.06 µg/mL (≈ 0.0297 µM)	0.12 µg/mL (≈ 0.0594 µM)
CC(=O)N[C@@H]1[C@H](O[C@@H]2c3ccc(c(Cl)c3)Oc3cc4cc(c3O[C@@H]3O[C@@H](CO)[C@@H](O)[C@H](O)[C@@H]3NC(=O)CCCCCCC(C)C)Oc3ccc(cc3Cl)C[C@H]3NC(=O)[C@H](N)c5ccc(O)c(c5)Oc5cc(O)cc(c5)[C@H](NC3=O)C(=O)N[C@H]4C(=O)N[C@H]3C(=O)N[C@@H]2C(=O)N[C@H](C(=O)NCCCCCN(C)C)c2cc(O)cc(O[C@H]4O[C@H](CO)[C@@H](O)[C@@H](O)[C@@H]4O)c2-c2cc3ccc2O)O[C@@H](CO)[C@@H](O)[C@@H]1O	112 mg/kg	0.12 mg/kg	0.12 µg/mL (≈ 0.0602 µM)	0.5 µg/mL (≈ 0.251 µM)	0.12 µg/mL (≈ 0.0602 µM)	0.06 µg/mL (≈ 0.0301 µM)	0.06 µg/mL (≈ 0.0301 µM)	0.12 µg/mL (≈ 0.0602 µM)
CC(=O)N[C@@H]1[C@H](O[C@@H]2c3ccc(c(Cl)c3)Oc3cc4cc(c3O[C@@H]3O[C@@H](CO)[C@@H](O)[C@H](O)[C@@H]3NC(=O)CCCCCCC(C)C)Oc3ccc(cc3Cl)C[C@H]3NC(=O)[C@H](N)c5ccc(O)c(c5)Oc5cc(O)cc(c5)[C@H](NC3=O)C(=O)N[C@H]4C(=O)N[C@H]3C(=O)N[C@@H]2C(=O)N[C@H](C(=O)N(C)CCN(C)C)c2cc(O)cc(O[C@H]4O[C@H](CO)[C@@H](O)[C@@H](O)[C@@H]4O)c2-c2cc3ccc2O)O[C@@H](CO)[C@@H](O)[C@@H]1O	90 mg/kg	0.15 mg/kg	0.06 µg/mL (≈ 0.0306 µM)	0.25 µg/mL (≈ 0.127 µM)	0.12 µg/mL (≈ 0.0611 µM)	0.06 µg/mL (≈ 0.0306 µM)	0.06 µg/mL (≈ 0.0306 µM)	0.06 µg/mL (≈ 0.0306 µM)
CC(=O)N[C@@H]1[C@H](O[C@@H]2c3ccc(c(Cl)c3)Oc3cc4cc(c3O[C@@H]3O[C@@H](CO)[C@@H](O)[C@H](O)[C@@H]3NC(=O)CCCCCCC(C)C)Oc3ccc(cc3Cl)C[C@H]3NC(=O)[C@H](N)c5ccc(O)c(c5)Oc5cc(O)cc(c5)[C@H](NC3=O)C(=O)N[C@H]4C(=O)N[C@H]3C(=O)N[C@@H]2C(=O)N[C@H](C(=O)NCc2ccccn2)c2cc(O)cc(O[C@H]4O[C@H](CO)[C@@H](O)[C@@H](O)[C@@H]4O)c2-c2cc3ccc2O)O[C@@H](CO)[C@@H](O)[C@@H]1O	139 mg/kg	0.08 mg/kg	0.12 µg/mL (≈ 0.0609 µM)	8 µg/mL (≈ 4.06 µM)	0.12 µg/mL (≈ 0.0609 µM)	0.06 µg/mL (≈ 0.0305 µM)	0.06 µg/mL (≈ 0.0305 µM)	0.12 µg/mL (≈ 0.0609 µM)
CCNCCCNC(=O)[C@H]1NC(=O)[C@H]2NC(=O)[C@H](NC(=O)[C@@H]3NC(=O)[C@H]4NC(=O)[C@@H](Cc5ccc(c(Cl)c5)Oc5cc3cc(c5O[C@@H]3O[C@@H](CO)[C@@H](O)[C@H](O)[C@@H]3NC(=O)CCCCCCC(C)C)Oc3ccc(cc3Cl)[C@H]2O[C@@H]2O[C@@H](CO)[C@@H](O)[C@H](O)[C@@H]2NC(C)=O)NC(=O)[C@H](N)c2ccc(O)c(c2)Oc2cc(O)cc4c2)c2ccc(O)c(c2)-c2c(O[C@H]3O[C@H](CO)[C@@H](O)[C@@H](O)[C@@H]3O)cc(O)cc21	112 mg/kg	0.1 mg/kg	0.06 µg/mL (≈ 0.0306 µM)	0.12 µg/mL (≈ 0.0611 µM)	0.12 µg/mL (≈ 0.0611 µM)	0.12 µg/mL (≈ 0.0611 µM)	0.06 µg/mL (≈ 0.0306 µM)	0.12 µg/mL (≈ 0.0611 µM)
CNCCN(C)C(=O)[C@H]1NC(=O)[C@H]2NC(=O)[C@H](NC(=O)[C@@H]3NC(=O)[C@H]4NC(=O)[C@@H](Cc5ccc(c(Cl)c5)Oc5cc3cc(c5O[C@@H]3O[C@@H](CO)[C@@H](O)[C@H](O)[C@@H]3NC(=O)CCCCCCC(C)C)Oc3ccc(cc3Cl)[C@H]2O[C@@H]2O[C@@H](CO)[C@@H](O)[C@H](O)[C@@H]2NC(C)=O)NC(=O)[C@H](N)c2ccc(O)c(c2)Oc2cc(O)cc4c2)c2ccc(O)c(c2)-c2c(O[C@H]3O[C@H](CO)[C@@H](O)[C@@H](O)[C@@H]3O)cc(O)cc21	72 mg/kg	0.1 mg/kg	0.06 µg/mL (≈ 0.0308 µM)	1 µg/mL (≈ 0.513 µM)	0.12 µg/mL (≈ 0.0615 µM)	0.12 µg/mL (≈ 0.0615 µM)	0.06 µg/mL (≈ 0.0308 µM)	0.12 µg/mL (≈ 0.0615 µM)
CNCCNC(=O)[C@H]1NC(=O)[C@H]2NC(=O)[C@H](NC(=O)[C@@H]3NC(=O)[C@H]4NC(=O)[C@@H](Cc5ccc(c(Cl)c5)Oc5cc3cc(c5O[C@@H]3O[C@@H](CO)[C@@H](O)[C@H](O)[C@@H]3NC(=O)CCCCCCC(C)C)Oc3ccc(cc3Cl)[C@H]2O[C@@H]2O[C@@H](CO)[C@@H](O)[C@H](O)[C@@H]2NC(C)=O)NC(=O)[C@H](N)c2ccc(O)c(c2)Oc2cc(O)cc4c2)c2ccc(O)c(c2)-c2c(O[C@H]3O[C@H](CO)[C@@H](O)[C@@H](O)[C@@H]3O)cc(O)cc21	173 mg/kg	0.08 mg/kg	0.12 µg/mL (≈ 0.062 µM)	0.12 µg/mL (≈ 0.062 µM)	0.12 µg/mL (≈ 0.062 µM)	0.12 µg/mL (≈ 0.062 µM)	0.06 µg/mL (≈ 0.031 µM)	0.12 µg/mL (≈ 0.062 µM)
CNCCCN(C)C(=O)[C@H]1NC(=O)[C@H]2NC(=O)[C@H](NC(=O)[C@@H]3NC(=O)[C@H]4NC(=O)[C@@H](Cc5ccc(c(Cl)c5)Oc5cc3cc(c5O[C@@H]3O[C@@H](CO)[C@@H](O)[C@H](O)[C@@H]3NC(=O)CCCCCCC(C)C)Oc3ccc(cc3Cl)[C@H]2O[C@@H]2O[C@@H](CO)[C@@H](O)[C@H](O)[C@@H]2NC(C)=O)NC(=O)[C@H](N)c2ccc(O)c(c2)Oc2cc(O)cc4c2)c2ccc(O)c(c2)-c2c(O[C@H]3O[C@H](CO)[C@@H](O)[C@@H](O)[C@@H]3O)cc(O)cc21	> 300 mg/kg	0.13 mg/kg	0.06 µg/mL (≈ 0.0306 µM)	0.25 µg/mL (≈ 0.127 µM)	0.12 µg/mL (≈ 0.0611 µM)	0.12 µg/mL (≈ 0.0611 µM)	0.06 µg/mL (≈ 0.0306 µM)	0.12 µg/mL (≈ 0.0611 µM)
CC(=O)N[C@@H]1[C@H](O[C@@H]2c3ccc(c(Cl)c3)Oc3cc4cc(c3O[C@@H]3O[C@@H](CO)[C@@H](O)[C@H](O)[C@@H]3NC(=O)CCCCCCC(C)C)Oc3ccc(cc3Cl)C[C@H]3NC(=O)[C@H](N)c5ccc(O)c(c5)Oc5cc(O)cc(c5)[C@H](NC3=O)C(=O)N[C@H]4C(=O)N[C@H]3C(=O)N[C@@H]2C(=O)N[C@H](C(=O)NCCN2CCOCC2)c2cc(O)cc(O[C@H]4O[C@H](CO)[C@@H](O)[C@@H](O)[C@@H]4O)c2-c2cc3ccc2O)O[C@@H](CO)[C@@H](O)[C@@H]1O	300 mg/kg	0.08 mg/kg	0.12 µg/mL (≈ 0.0602 µM)	–	0.12 µg/mL (≈ 0.0602 µM)	0.12 µg/mL (≈ 0.0602 µM)	0.06 µg/mL (≈ 0.0301 µM)	0.12 µg/mL (≈ 0.0602 µM)
CC(=O)N[C@@H]1[C@H](O[C@@H]2c3ccc(c(Cl)c3)Oc3cc4cc(c3O[C@@H]3O[C@@H](CO)[C@@H](O)[C@H](O)[C@@H]3NC(=O)CCCCCCC(C)C)Oc3ccc(cc3Cl)C[C@H]3NC(=O)[C@H](N)c5ccc(O)c(c5)Oc5cc(O)cc(c5)[C@H](NC3=O)C(=O)N[C@H]4C(=O)N[C@H]3C(=O)N[C@@H]2C(=O)N[C@H](C(=O)N2CCSCC2)c2cc(O)cc(O[C@H]4O[C@H](CO)[C@@H](O)[C@@H](O)[C@@H]4O)c2-c2cc3ccc2O)O[C@@H](CO)[C@@H](O)[C@@H]1O	220 mg/kg	0.08 mg/kg	0.25 µg/mL (≈ 0.127 µM)	–	0.12 µg/mL (≈ 0.0611 µM)	0.12 µg/mL (≈ 0.0611 µM)	0.06 µg/mL (≈ 0.0305 µM)	0.12 µg/mL (≈ 0.0611 µM)
CC(=O)N[C@@H]1[C@H](O[C@@H]2c3ccc(c(Cl)c3)Oc3cc4cc(c3O[C@@H]3O[C@@H](CO)[C@@H](O)[C@H](O)[C@@H]3NC(=O)CCCCCCC(C)C)Oc3ccc(cc3Cl)C[C@H]3NC(=O)[C@H](N)c5ccc(O)c(c5)Oc5cc(O)cc(c5)[C@H](NC3=O)C(=O)N[C@H]4C(=O)N[C@H]3C(=O)N[C@@H]2C(=O)N[C@H](C(=O)N2CCN(C)CC2)c2cc(O)cc(O[C@H]4O[C@H](CO)[C@@H](O)[C@@H](O)[C@@H]4O)c2-c2cc3ccc2O)O[C@@H](CO)[C@@H](O)[C@@H]1O	115 mg/kg	< 0.03 mg/kg	0.12 µg/mL (≈ 0.0612 µM)	–	0.12 µg/mL (≈ 0.0612 µM)	0.12 µg/mL (≈ 0.0612 µM)	0.06 µg/mL (≈ 0.0306 µM)	0.06 µg/mL (≈ 0.0306 µM)
